Experimental data published in the RNAGym collection of RNA variant scans (doi:10.1126/science.aae0568).
Variants at the floor of the assay were thinned out.

B1: tRNA (parent)
chain: GUUCCGUUGGCGUAAUGGUAACGCGUCUCCCUCCUAAGGAGAAGACUGCGGGUUCGAGUCCCGUACGGAACG

Variants of: B1
Experiment: yeast fitness relative to wild type (ratio to wild type); higher = fitter; tRNA-Arg(CCU), competitive growth, 37 C, YPD
Method in brief: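 Changes in genotype frequencies gave Darwinian fitness relative to wild type. Frequencies were read by 100-nucleotide paired-end sequencing of gene amplicons before and after pooled Saccharomyces cerevisiae strains, carrying tRNA-Arg(CCU) gene variants at the native locus, were competed in YPD at 37°C for 24 hours in six replicates. A genotype was kept only with ≥ 100 starting reads, and estimates < 0.5 were set to 0.5.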

Variant	yeast fitness
G12C A36C A40U C66U A69U	≤ 0.5
U7A G9C G17C C49U C62G	≤ 0.5
G23C C29U C49A	≤ 0.5
U26C A37C A40U A57C U64G	≤ 0.5
C22A C30A C33U C61G C62U	≤ 0.5
U26C G44A	0.945
A14C A36C	0.564
G25C C27G C62U	0.597
C4A C27G A37C A45U U47C	≤ 0.5
U7C C30U G39C U64C	≤ 0.5
A14U A21U A69C	0.566
U19A G44C G67C	0.639
G50C U64C	0.967
C11A C30A G52C A65G	≤ 0.5
A42C G68C A69U	≤ 0.5
A20G U28G A57U A70U	≤ 0.5
U16A G23A C29U C34G G58A	≤ 0.5
C5U A21G A37G G39C G44C C46A U54C A65C	≤ 0.5
A36U A40C A45U C62G G63A	≤ 0.5
C5U C27A	0.817
C24G C60U A69C	≤ 0.5
C24A C49A C61G	≤ 0.5
A20U C24G	0.601
U19G A43C U53C C55G C66U	≤ 0.5

Variant	yeast fitness
U13A C46A U64C	0.609
U7C A15G	0.793
C24U C46G	1.01
G50C	0.844
U3A U35C G63C	≤ 0.5
C5G A21U C55U	0.6
A21G C27G G67A	≤ 0.5
G10A U53G C60A G68U A69C	≤ 0.5
U26G A36G A70G	0.652
C11U U32A G50A G51A G56C C61G	≤ 0.5
C4A G25C C29G G41A C49U A65G C66U	≤ 0.5
U3G A45C	0.973
C5G U26C C34G C55A A69U	≤ 0.5
U2A G6A A36C	0.666
U3C C11U G18C C66U	0.516
U7G A40U A69C	0.731
G10A A21U A43U A45U G50C	≤ 0.5
A20U C31G U32G	0.531
U2A U28A G51C A57C	≤ 0.5
U2G U19A A69U	0.551
U13G U53C G67C	0.771
U16C U19A U26A	0.648
G23A C27U C34U A45C A65C	0.532
G39C G50C	0.575

Variant	yeast fitness
U8A A40G A42U A45U U59G G68A	≤ 0.5
A36G A37G A45C G51C U59G	≤ 0.5
U8A C11U A43U C61A A65U	≤ 0.5
G25C C49U	1.01
G6C A45U C60A C61A G63A	≤ 0.5
C55U C66G	0.668
C4G C34G A42U C61U	0.646
U2A A14G G25C U47C G48C	0.573
C5U U13G G44A A57U	0.642
C5G A36G A43U A69C	0.655
C4U C5G C29U	0.541
A20U A36C A43U	0.641
U28A A45C C46G G67A	0.532
U16A A42U G56A G58A	0.817
G25C G52C	0.574
C34G A37G	0.725
C5G G23A C61A	0.529
A14G A15U U28A C33G G41C G56A	0.589
U8G C22G G25A G63C	≤ 0.5
C22U A37U G50C	0.634
U3G A36C A45C G58A G68C	≤ 0.5
C31A G39A C46U	≤ 0.5
G12C C30G A45U C46A	0.608
C31U G44C A69U	0.634

Variant	yeast fitness
C27U A37U C66U	0.542
U7A A57G	0.759
U2G C34G G39C G41C G67C A70C	≤ 0.5
C4A G38C C55G A69C	≤ 0.5
U3C G25C G41C C46U A65U	≤ 0.5
C22G U32C U54A G68A	≤ 0.5
C34G A37C G44C	≤ 0.5
C24G C46U G50A G56C C62A C66U	≤ 0.5
C29U G51C C55U	≤ 0.5
G18A G39C	0.757
U8C U13G C22U C49A A69C	≤ 0.5
A14U C30U C46U G52C	≤ 0.5
A37G A40U C55A	0.829
U19A C24G C27G C31G C34G A37C A57G C61G	0.576
G10C U26A	0.71
U2G A20C C33A	≤ 0.5
C49U U64C	0.921
C31U C62U	0.907
C4G C33G U35C U59A A69U	≤ 0.5
C5G G18A A57G A65C	≤ 0.5
C4U U59C	0.853
C33G G38C	0.548
C5G C33G C60G C66G	0.584
U3G G17C C29U A37G C61U A70C	0.512

Variant	yeast fitness
U2C U7C G23A	0.592
A15U C27A C61U	≤ 0.5
C49U U59G	0.904
U54A G67A	0.656
U7G C22A U64C	≤ 0.5
C34U G41C	0.768
U13C G25A A69U	0.767
A20C U26A C34G C46G	0.595
U3G A15G G23A U47C	≤ 0.5
U7C C29G G44C C60U	≤ 0.5
U35C A57C	0.609
C11U A43C G44A	0.741
A14G A42G C55A	≤ 0.5
C5G C11U A37C U64C	0.609
G25C U35A	0.604
U19C U35A G38A A42G A69G A70G	≤ 0.5
C31A U47C A69U	≤ 0.5
A20C A21U C27G A42U	≤ 0.5
A21C U26C C34G G44A C46A C55G G58A U59C A69U	0.625
U26A G67U	0.632
C33A G67A	0.586
A21C U32A C34A G38A A45U	≤ 0.5
A21G C61G C66U A69U	≤ 0.5
A14U C27A C62G	0.667

Variant	yeast fitness
C5U A43C A69C	0.802
G6A C31U	0.933
G25C G68A	0.817
C49U U53C	0.691
G44A C55A	0.658
G52C G67C	0.555
G17C G44A G48A	0.529
C11A A42G U64A G67A	≤ 0.5
C5G C30G G56A G58C C61G	≤ 0.5
G41A C55G	0.605
G9A U19G	0.848
C62A C66A	0.51
C34U C62A C66U	≤ 0.5
G58A U64C	0.976
U16A C55G	0.54
G6A U13G U35C A57C	≤ 0.5
U3C C11G G41C	≤ 0.5
G25A C34G	0.726
C11G A14U C24A A57C	0.572
G68C A69G	0.945
U3A A14U C46U U53A	≤ 0.5
G18C A21G U47A G67C	0.53
G10C A14U C31G	≤ 0.5
G6C C22G U64A	≤ 0.5

Variant	yeast fitness
U19A C27U G44C G48C	≤ 0.5
U2C A14G C22A C27A C29U A42C	≤ 0.5
C11U U16A U47C	0.838
U7C G51C	0.6
U2C G48A G63C	0.953
C4U C24U G56A C60A	≤ 0.5
C5U A20U U26A C34U C49A A57C C62U	≤ 0.5
G9C A43C A57U G63A	≤ 0.5
G10C C49U A69C	0.575
C4A G39A G52C C55G	≤ 0.5
C24U U59G	0.712
U16G A65C	0.932
G6A A15C A20U G68A	≤ 0.5
C11G C31U A42U A70U	≤ 0.5
C11G G38A	0.63
C46U G56A	0.978
C5U C11U A15C U28A C62U C66A	≤ 0.5
A15U G44C G68C	≤ 0.5
U3G A14C A20U	≤ 0.5
A43U G67A A69U	0.548
A21G G38C A40U G44C G67A A69C	≤ 0.5
C24U C34G	0.72
U3A G9C C27G	≤ 0.5
